Values after ≈ are worked out from the molar mass of the structure shown.
Columns and labels:
Bacillus subtilis [1] = test: Concentration (IC50) to inhibit the growth of Bacillus subtilis; type: functional, organism-based
In short: (§1)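 Broth dilution in a defined liquid peptide medium lacking antagonists of small peptide mimetics. Inocula were overnight cultures grown in this medium at 37 °C and diluted to about 4 × 10^6 cfu/mL. Compound was tested as a doubling dilution series, final 0.065–512 μg/mL, incubated overnight at 37 °C. Turbidity was read, and IC50 is the concentration reducing 24-h growth to 50% of control.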

Escherichia coli [2] = test: Minimum inhibitory concentration (MIC) to control the growth of Escherichia coli strain PCM 2057; type: functional
In short: (§2)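 Doubling dilutions of compound were made in a defined liquid peptide medium free of peptide-mimetic antagonists, final 0.065–512 μg/mL. The inoculum was an overnight 37 °C culture diluted to about 4 × 10^6 cfu/mL, incubated overnight at 37 °C. Non-turbid samples were subcultured (0.1 mL) onto solid peptide-medium agar and incubated overnight at 37 °C to assign MIC.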

Escherichia coli [3] = test: Concentration (IC50) to inhibit the growth of Escherichia coli.; type: functional, organism-based; in short: as §1
Klebsiella aerogenes [4] = test: Concentration (IC50) to inhibit the growth of Klebsiella aerogenes.; type: functional, organism-based; in short: as §1
Klebsiella aerogenes [5] = test: Minimum inhibitory concentration (MIC) to control the growth of Klebsiella aerogenes strain PCM 2063; type: functional; in short: as §2
Staphylococcus aureus [6] = test: Concentration (IC50) to inhibit the growth of Staphylococcus aureus.; type: functional, organism-based; in short: as §1
Staphylococcus aureus [7] = test: Minimum inhibitory concentration (MIC) to control the growth of Staphylococcus aureus strain PCM 2054.; type: functional; in short: as §2
Serratia marcescens [8] = test: Concentration (IC50) to inhibit the growth of Serratia marcescens.; type: functional, organism-based; in short: as §1
Serratia marcescens [9] = test: Minimum inhibitory concentration (MIC) to control the growth of Serratia marcescens strain PCM 549.; type: functional; in short: as §2
Enterococcus faecalis [10] = test: Concentration (IC50) to inhibit the growth of Streptococcus faecalis.; type: functional, organism-based; in short: as §1
Enterococcus faecalis [11] = test: Minimum inhibitory concentration (MIC) to control the growth of Streptococcus faecalis strain PCM 896; type: functional; in short: as §2
Bacillus subtilis [12] = test: Minimum inhibitory concentration (MIC) to control the growth of Bacillus subtilis strain PCM 1949.; type: functional; in short: as §2

CC(C)CC(N)C(=O)NC(C)(C)P(=O)(O)O (centres undefined)
IC50 (Bacillus subtilis [1]): 45 µg/mL (≈ 178 µM) | MIC (Escherichia coli [2]): 64 µg/mL (≈ 254 µM) | IC50 (Escherichia coli [3]): 35 µg/mL (≈ 139 µM) | IC50 (Klebsiella aerogenes [4]): 4.4 µg/mL (≈ 17.4 µM) | MIC (Klebsiella aerogenes [5]): 256 µg/mL (≈ 1010 µM) | IC50 (Staphylococcus aureus [6]): 48 µg/mL (≈ 190 µM) | MIC (Staphylococcus aureus [7]): 256 µg/mL (≈ 1010 µM) | IC50 (Serratia marcescens [8]): 384 µg/mL (≈ 1520 µM) | MIC (Serratia marcescens [9]): > 512 µg/mL | IC50 (Enterococcus faecalis [10]): 4.4 µg/mL (≈ 17.4 µM) | MIC (Enterococcus faecalis [11]): 8 µg/mL (≈ 31.7 µM) | MIC (Bacillus subtilis [12]): 256 µg/mL (≈ 1010 µM)

CC(N)C(=O)NC(C1CC1)P(=O)(O)O (centres undefined)
IC50 (Bacillus subtilis [1]): > 512 µg/mL | MIC (Escherichia coli [2]): > 512 µg/mL | IC50 (Escherichia coli [3]): > 512 µg/mL | IC50 (Klebsiella aerogenes [4]): > 512 µg/mL | MIC (Klebsiella aerogenes [5]): > 512 µg/mL | IC50 (Staphylococcus aureus [6]): > 512 µg/mL | MIC (Staphylococcus aureus [7]): > 512 µg/mL | IC50 (Serratia marcescens [8]): > 512 µg/mL | MIC (Serratia marcescens [9]): > 512 µg/mL | IC50 (Enterococcus faecalis [10]): > 512 µg/mL | MIC (Enterococcus faecalis [11]): > 512 µg/mL | MIC (Bacillus subtilis [12]): > 512 µg/mL

CC(N)C(=O)NC(C)(C)P(=O)(O)O (centres undefined)
IC50 (Bacillus subtilis [1]): 16 µg/mL (≈ 76.1 µM) | MIC (Escherichia coli [2]): 64 µg/mL (≈ 305 µM) | IC50 (Escherichia coli [3]): 5.6 µg/mL (≈ 26.6 µM) | IC50 (Klebsiella aerogenes [4]): 512 µg/mL (≈ 2440 µM) | MIC (Klebsiella aerogenes [5]): 256 µg/mL (≈ 1220 µM) | IC50 (Staphylococcus aureus [6]): 282 µg/mL (≈ 1340 µM) | MIC (Staphylococcus aureus [7]): 256 µg/mL (≈ 1220 µM) | IC50 (Serratia marcescens [8]): 48 µg/mL (≈ 228 µM) | MIC (Serratia marcescens [9]): > 512 µg/mL | IC50 (Enterococcus faecalis [10]): 19 µg/mL (≈ 90.4 µM) | MIC (Enterococcus faecalis [11]): 8 µg/mL (≈ 38.1 µM)

CC(N)C(=O)NC(C(C)(C)C)P(=O)(O)O (centres undefined)
IC50 (Bacillus subtilis [1]): > 512 µg/mL | MIC (Escherichia coli [2]): > 512 µg/mL | IC50 (Escherichia coli [3]): > 512 µg/mL | IC50 (Klebsiella aerogenes [4]): > 512 µg/mL | MIC (Klebsiella aerogenes [5]): > 512 µg/mL | IC50 (Staphylococcus aureus [6]): > 512 µg/mL | MIC (Staphylococcus aureus [7]): > 512 µg/mL | IC50 (Serratia marcescens [8]): > 512 µg/mL | MIC (Serratia marcescens [9]): > 512 µg/mL | IC50 (Enterococcus faecalis [10]): > 512 µg/mL | MIC (Enterococcus faecalis [11]): > 512 µg/mL | MIC (Bacillus subtilis [12]): > 512 µg/mL

CC(C)CC(N)C(=O)NC(CC(C)C)P(=O)(O)O (centres undefined)
IC50 (Bacillus subtilis [1]): 32 µg/mL (≈ 114 µM) | MIC (Escherichia coli [2]): > 512 µg/mL | IC50 (Escherichia coli [3]): 307 µg/mL (≈ 1100 µM) | IC50 (Klebsiella aerogenes [4]): > 512 µg/mL | MIC (Klebsiella aerogenes [5]): > 512 µg/mL | IC50 (Staphylococcus aureus [6]): 104 µg/mL (≈ 371 µM) | MIC (Staphylococcus aureus [7]): 512 µg/mL (≈ 1830 µM) | IC50 (Serratia marcescens [8]): 64 µg/mL (≈ 228 µM) | MIC (Serratia marcescens [9]): > 512 µg/mL | IC50 (Enterococcus faecalis [10]): > 512 µg/mL | MIC (Enterococcus faecalis [11]): > 512 µg/mL | MIC (Bacillus subtilis [12]): > 512 µg/mL

CC(C)CC(N)C(=O)NC(C1CCCCC1)P(=O)(O)O (centres undefined)
IC50 (Bacillus subtilis [1]): > 512 µg/mL | MIC (Escherichia coli [2]): > 512 µg/mL | IC50 (Escherichia coli [3]): > 512 µg/mL | IC50 (Klebsiella aerogenes [4]): > 512 µg/mL | MIC (Klebsiella aerogenes [5]): > 512 µg/mL | IC50 (Staphylococcus aureus [6]): > 512 µg/mL | MIC (Staphylococcus aureus [7]): > 512 µg/mL | IC50 (Serratia marcescens [8]): > 512 µg/mL | MIC (Serratia marcescens [9]): > 512 µg/mL | IC50 (Enterococcus faecalis [10]): > 512 µg/mL | MIC (Enterococcus faecalis [11]): > 512 µg/mL | MIC (Bacillus subtilis [12]): > 512 µg/mL

CC(C)CC(N)C(=O)NC(C)P(=O)(O)O (centres undefined)
IC50 (Bacillus subtilis [1]): 4 µg/mL (≈ 16.8 µM) | MIC (Escherichia coli [2]): 8 µg/mL (≈ 33.6 µM) | IC50 (Escherichia coli [3]): 0.09 µg/mL (≈ 0.378 µM) | IC50 (Klebsiella aerogenes [4]): 1.6 µg/mL (≈ 6.72 µM) | MIC (Klebsiella aerogenes [5]): > 512 µg/mL | IC50 (Staphylococcus aureus [6]): 8 µg/mL (≈ 33.6 µM) | MIC (Staphylococcus aureus [7]): 32 µg/mL (≈ 134 µM) | IC50 (Serratia marcescens [8]): 0.1 µg/mL (≈ 0.42 µM) | MIC (Serratia marcescens [9]): 0.5 µg/mL (≈ 2.1 µM) | IC50 (Enterococcus faecalis [10]): 2 µg/mL (≈ 8.4 µM) | MIC (Enterococcus faecalis [11]): > 512 µg/mL | MIC (Bacillus subtilis [12]): 16 µg/mL (≈ 67.2 µM)

CC(C)CC(N)C(=O)NC(C12CC3CC(CC(C3)C1)C2)P(=O)(O)O (centres undefined)
IC50 (Bacillus subtilis [1]): > 512 µg/mL | MIC (Escherichia coli [2]): > 512 µg/mL | IC50 (Escherichia coli [3]): > 512 µg/mL | IC50 (Klebsiella aerogenes [4]): > 512 µg/mL | MIC (Klebsiella aerogenes [5]): > 512 µg/mL | IC50 (Staphylococcus aureus [6]): > 512 µg/mL | MIC (Staphylococcus aureus [7]): > 512 µg/mL | IC50 (Serratia marcescens [8]): > 512 µg/mL | MIC (Serratia marcescens [9]): > 512 µg/mL | IC50 (Enterococcus faecalis [10]): > 512 µg/mL | MIC (Enterococcus faecalis [11]): > 512 µg/mL | MIC (Bacillus subtilis [12]): > 512 µg/mL

CC(N)C(=O)NC1(P(=O)(O)O)CCCCC1 (centres undefined)
IC50 (Bacillus subtilis [1]): > 512 µg/mL | MIC (Escherichia coli [2]): > 512 µg/mL | IC50 (Escherichia coli [3]): > 512 µg/mL | IC50 (Klebsiella aerogenes [4]): > 512 µg/mL | MIC (Klebsiella aerogenes [5]): > 512 µg/mL | IC50 (Staphylococcus aureus [6]): > 512 µg/mL | MIC (Staphylococcus aureus [7]): > 512 µg/mL | IC50 (Serratia marcescens [8]): > 512 µg/mL | MIC (Serratia marcescens [9]): > 512 µg/mL | IC50 (Enterococcus faecalis [10]): > 512 µg/mL | MIC (Enterococcus faecalis [11]): > 512 µg/mL | MIC (Bacillus subtilis [12]): > 512 µg/mL

CC(C)CC(N)C(=O)NC(C(C)(C)C)P(=O)(O)O (centres undefined)
IC50 (Bacillus subtilis [1]): > 512 µg/mL | MIC (Escherichia coli [2]): > 512 µg/mL | IC50 (Escherichia coli [3]): > 512 µg/mL | IC50 (Klebsiella aerogenes [4]): > 512 µg/mL | MIC (Klebsiella aerogenes [5]): > 512 µg/mL | IC50 (Staphylococcus aureus [6]): > 512 µg/mL | MIC (Staphylococcus aureus [7]): > 512 µg/mL | IC50 (Serratia marcescens [8]): > 512 µg/mL | MIC (Serratia marcescens [9]): > 512 µg/mL | IC50 (Enterococcus faecalis [10]): > 512 µg/mL | MIC (Enterococcus faecalis [11]): > 512 µg/mL | MIC (Bacillus subtilis [12]): > 512 µg/mL

Source: ChEMBL document CHEMBL1123266, “Antibacterial activity of phosphono dipeptides related to alafosfalin” (J Med Chem, 1986)
